# Data reported in ChEMBL document CHEMBL1914356, “Maslinic acid derivatives induce significant apoptosis in b16f10 murine melanoma cells” (2011).
# The source made the active and inactive calls. No cut-off for these calls is given here.
# Assays:
# B16-F10 [1] = assay: Induction of apoptosis in mouse B16F10 cells assessed as necrotic cells at 30 uM after 24 hrs using annexin V-FITC/propidium iodide staining by flow cytometry; assay type: functional
# Method in brief: (§1)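 B16-F10 cells grown in DMEM with 4 mM L-glutamine, 1 mM pyruvate, 4.5 g/L glucose and 10% FBS. 300,000 cells/well were plated, then treated in DMSO after 24 h. Vehicle and medium-alone controls were included. Cells were detached with EDTA-trypsin, PBS-washed and set at 1 × 10^6 cells/mL in binding buffer. Annexin V-FITC/PI staining ran 15 min at room temperature in the dark, followed by flow cytometry within 1 h.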
# B16-F10 [2] = assay: Induction of apoptosis in mouse B16F10 cells assessed as total apoptosis at 1 to 10 uM after 48 hrs using annexin V-FITC/propidium iodide staining by flow cytometry; assay type: functional, cell-based
# Method in brief: (§2)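 B16-F10 cells grown in DMEM with 4 mM L-glutamine, 1.5 g/L bicarbonate, 1 mM pyruvate, 4.5 g/L glucose, 10% FBS. Seeded at 300,000 cells/well in 6-well dishes, treated 24 h later with compound in DMSO. Vehicle and medium-only controls. Detached with EDTA-trypsin, PBS-washed, stained with annexin V-FITC and PI 15 min at room temperature in dark. Total apoptosis = early + late. Mean ± SD, two independent experiments.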
# B16-F10 [3] = assay: Induction of apoptosis in mouse B16F10 cells assessed as total apoptosis at 1 uM after 24 hrs using annexin V-FITC/propidium iodide staining by flow cytometry; assay type: functional; method in brief: as §2
# B16-F10 [4] = assay: Induction of apoptosis in mouse B16F10 cells assessed as total apoptosis at 1 to 10 uM after 24 hrs using annexin V-FITC/propidium iodide staining by flow cytometry; assay type: functional, cell-based; method in brief: as §2
# B16-F10 [5] = assay: Induction of apoptosis in mouse B16F10 cells assessed as early/late apoptotic cells at 30 uM after 24 hrs using annexin V-FITC/propidium iodide staining by flow cytometry; assay type: functional; method in brief: as §1
# B16-F10 [6] = assay: Induction of apoptosis in mouse B16F10 cells assessed as total apoptosis at 20 uM after 24 hrs using annexin V-FITC/propidium iodide staining by flow cytometry; assay type: functional
# Method in brief: (§3)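 B16-F10 cells in DMEM/10% FBS were plated at 300,000 cells/well, then treated 24 h later, in duplicate, in DMSO at […] for 24 or 48 h. Vehicle and medium controls were included. Annexin V-FITC/PI staining ran 15 min at room temperature in the dark. Total apoptosis (early + late) was read by flow cytometry as mean ± SD from two independent experiments.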
# B16-F10 [7] = assay: Induction of apoptosis in mouse B16F10 cells assessed as total apoptosis at 20 uM after 48 hrs using annexin V-FITC/propidium iodide staining by flow cytometry; assay type: functional, cell-based; method in brief: as §3
SMILES,Activity (B16-F10 [1]),Activity (B16-F10 [2]),Activity (B16-F10 [3]),Activity (B16-F10 [4]),Activity (B16-F10 [5]),Activity (B16-F10 [6]),Activity (B16-F10 [7])
CC1(C)CC[C@]2(C(=O)OCc3ccccc3)CC[C@]3(C)C(=CC[C@@H]4[C@@]5(C)C[C@@H](O)[C@H](O)C(C)(C)[C@@H]5CC[C@]43C)[C@@H]2C1 [BENZYL MASLINATE],<10%,inactive,87.5%,Active,80%,> 70%,Active
CC1(C)CC[C@]2(C#N)CC[C@]3(C)C(=CC[C@@H]4[C@@]5(C)C[C@@H](O)[C@H](O)C(C)(C)[C@@H]5CC[C@]43C)[C@@H]2C1,<10%,inactive,78.75%,Active,80%,70%,Active
CC(=O)O[C@@H]1C[C@]2(C)[C@H]3CC=C4[C@@H]5CC(C)(C)CC[C@]5(C#N)CC[C@@]4(C)[C@]3(C)CC[C@H]2C(C)(C)[C@H]1OC(C)=O,<10%,inactive,68.62%,Active,80%,70%,Active
